Test results from ChEMBL document CHEMBL4190402, “Development of a Novel Human Parathyroid Hormone Receptor 1 (hPTHR1) Agonist (CH5447240), a Potent and Orally Available Small Molecule for Treatment of Hypoparathyroidism” (J Med Chem, 2018).
≈ marks a conversion by molar mass, not a printed value. Calls of active or inactive are those of the source. The calls are words filed in the database; no cut-off is given here.

Experiments:
[1] = Half life in Sprague-Dawley rat at 5 ug/kg, sc; format: ADME, organism-based; conditions: in vivo, 0.005 mg/kg
Rattus norvegicus [2] = assay: Tmax in Sprague-Dawley rat at 5 ug/kg, sc; format: ADME, organism-based; conditions: in vivo, 0.005 mg/kg
Rattus norvegicus [3] = assay: In vivo agonist activity at PTHR1 in Crl:CD(SD) rat TPTX model assessed as increase in serum calcium levels at 9 nmol/kg, sc administered as single dose measured after 24 hrs by o-cresolphthalein complexone method; format: functional, organism-based
In short: (§1)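 Female 6-week-old Crl:CD(SD) rats after surgical TPTX; those with serum Ca <8.0 mg/dl at day 5 were used, and treatment began day 6. Single sc dose of hPTH(1-34) at 9 nmol/kg, or phosphate-citrate buffer pH 6.0 vehicle, n=5 per group. Jugular blood taken under isoflurane before dosing and at 0.5–24 h. Serum Ca measured by o-CPC, Pi by xanthine oxidase. Mean ± SEM.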

Rattus norvegicus [4] = assay: In vivo agonist activity at PTHR1 in Crl:CD(SD) rat TPTX model assessed as decrease in serum phosphorus levels 9 nmol/kg, sc administered as single dose measured after 24 hrs by xanthine oxidase method; format: functional, organism-based; in short: as §1
LLC-PK1 = assay: Induction of cAMP production in porcine LLC-PK1 cells after 20 mins by enzyme immunoassay; format: functional, cell-based; conditions: Sus scrofa
In short: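 Counter-screen on parent LLC-PK1 cells lacking hPTHR1. Conditions match the HKRK-B7 assay: 20 min at 37°C in IBMX-containing assay medium, then cAMP read by EIA.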

[5] = Intrinsic clearance in human liver microsomes assessed per mg protein at 1 uM after 30 mins in absence of NADPH by LC-MS/MS analysis; format: ADME, microsome
[6] = Solubility of the compound in PBS at pH 6.5 at 1 mM by HPLC-UV analysis; format: physicochemical
In short: (§2)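 A 1 mM DMSO stock (50 µL) was freeze-dried, then the residue taken up in 50 mM PBS pH 6.5 or FaSSIF pH 6.5. Sonicated 10 min, shaken 2 h, centrifuged, filtered. Filtrate concentration determined by HPLC-UV against each compound's calibration curve.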

[7] = Solubility of the compound in FaSSIF at 1 mM by HPLC-UV analysis; format: physicochemical; in short: as §2
[8] = target: T1, Parathyroid hormone/parathyroid hormone-related peptide receptor (Homo sapiens, UniProt Q03431); assay: (§3) Agonist activity at human PTHR1 expressed in HKRKB7 cells assessed as accumulation of intracellular cAMP after 20 mins by enzyme immunoassay; format: functional, cell-based
T1 sequence (Q03431 whole entry): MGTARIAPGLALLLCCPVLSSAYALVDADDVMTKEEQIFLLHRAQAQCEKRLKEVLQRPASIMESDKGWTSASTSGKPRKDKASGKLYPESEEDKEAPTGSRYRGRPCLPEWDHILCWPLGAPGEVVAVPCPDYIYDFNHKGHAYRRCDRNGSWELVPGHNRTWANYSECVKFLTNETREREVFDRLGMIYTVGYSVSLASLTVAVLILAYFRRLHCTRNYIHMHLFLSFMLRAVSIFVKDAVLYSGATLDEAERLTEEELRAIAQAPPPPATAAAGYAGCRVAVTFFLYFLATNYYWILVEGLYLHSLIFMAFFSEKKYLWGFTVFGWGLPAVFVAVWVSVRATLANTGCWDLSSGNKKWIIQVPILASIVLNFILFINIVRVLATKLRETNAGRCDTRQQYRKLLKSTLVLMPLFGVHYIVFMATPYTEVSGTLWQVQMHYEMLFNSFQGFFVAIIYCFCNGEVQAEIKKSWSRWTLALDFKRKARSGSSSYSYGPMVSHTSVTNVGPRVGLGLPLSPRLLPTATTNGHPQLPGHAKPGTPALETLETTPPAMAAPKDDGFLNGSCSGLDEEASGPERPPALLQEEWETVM
In short: (§4)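 HKRK-B7 cells (LLC-PK1 stably expressing hPTHR1), 1.0 x 10^3 per well, seeded overnight, then exposed to serially diluted compound in McCoy's 5A with 2 mg/ml BSA, 1 mmol/l IBMX and 2 mmol/l HEPES for 20 min at 37°C. Cells washed, frozen, lysed in 50 mmol/l HCl, cAMP read by EIA.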

[9] = target: T2, Parathyroid hormone/parathyroid hormone-related peptide receptor (Homo sapiens) (UniProt Q03431); assay: as §3; format: functional, cell-based; in short: as §4
T2 sequence (whole entry): T1 sequence (Q03431 whole entry)

[10] = Intrinsic clearance in human liver microsomes assessed per mg protein at 1 uM after 30 mins in presence of NADPH by LC-MS/MS analysis; format: ADME, microsome; conditions: read-out: CLH
[11] = Half life in Crl:CD/SD IGS, CRJ rat at 3 mg/kg, po by LC-MS/MS analysis; format: ADME, organism-based; conditions: in vivo
In short: (§5)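 Female 5-week-old rats, two per dose group, given 3 mg/kg orally or intravenously. Oral blood samples at 15 and 30 min, 1, 2, 4 and 6 h; intravenous sample at 3 min. Plasma drug measured by LC-MS/MS (detection limit 0.3 ng/ml). Parameters derived by noncompartmental analysis; mean of n=2.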

[12] = Cmax in Crl:CD/SD IGS, CRJ rat at 3 mg/kg, po by LC-MS/MS analysis; format: ADME, organism-based; parameters: dose 3 mg/kg, route oral; conditions: in vivo; in short: as §5
hERG (KCNH2) = hERG (KCNH2) (Homo sapiens, UniProt Q12809); assay: Inhibition of human ERG at a holding potential of -80 mV at 10 uM by automated patch clamp electrophysiology method
Sequence of hERG (KCNH2) (Q12809 whole entry, the tested form may be a part): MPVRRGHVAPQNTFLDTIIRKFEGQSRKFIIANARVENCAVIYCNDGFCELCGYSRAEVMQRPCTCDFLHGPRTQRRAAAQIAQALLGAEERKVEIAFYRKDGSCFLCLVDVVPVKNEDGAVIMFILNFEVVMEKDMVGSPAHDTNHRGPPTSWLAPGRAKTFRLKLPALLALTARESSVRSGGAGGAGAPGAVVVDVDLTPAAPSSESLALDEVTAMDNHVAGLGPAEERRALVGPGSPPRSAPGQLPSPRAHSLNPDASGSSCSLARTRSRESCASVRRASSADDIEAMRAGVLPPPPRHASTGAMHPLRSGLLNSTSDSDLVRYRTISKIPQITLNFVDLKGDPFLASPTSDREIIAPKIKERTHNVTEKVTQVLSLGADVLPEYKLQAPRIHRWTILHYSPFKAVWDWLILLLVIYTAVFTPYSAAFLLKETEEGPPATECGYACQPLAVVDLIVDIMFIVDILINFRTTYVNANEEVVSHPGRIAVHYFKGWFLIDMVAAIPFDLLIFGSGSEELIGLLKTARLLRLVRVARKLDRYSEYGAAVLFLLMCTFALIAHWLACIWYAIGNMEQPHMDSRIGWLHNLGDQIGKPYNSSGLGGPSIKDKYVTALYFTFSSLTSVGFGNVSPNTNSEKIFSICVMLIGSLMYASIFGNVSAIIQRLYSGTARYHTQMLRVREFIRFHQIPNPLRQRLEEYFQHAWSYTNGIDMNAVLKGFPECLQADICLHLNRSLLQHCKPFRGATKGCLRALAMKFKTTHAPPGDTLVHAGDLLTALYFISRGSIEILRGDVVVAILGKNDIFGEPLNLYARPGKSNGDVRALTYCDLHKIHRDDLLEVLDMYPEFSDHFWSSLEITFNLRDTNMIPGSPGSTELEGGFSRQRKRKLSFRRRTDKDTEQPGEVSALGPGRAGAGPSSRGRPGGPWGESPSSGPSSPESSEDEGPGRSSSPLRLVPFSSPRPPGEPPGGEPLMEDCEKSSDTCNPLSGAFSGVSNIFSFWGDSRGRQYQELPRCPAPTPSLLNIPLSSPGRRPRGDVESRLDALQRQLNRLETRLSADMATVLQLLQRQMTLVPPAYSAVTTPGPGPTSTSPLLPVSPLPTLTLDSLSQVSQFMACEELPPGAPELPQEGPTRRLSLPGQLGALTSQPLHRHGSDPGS

[13] = target: T2, Parathyroid hormone/parathyroid hormone-related peptide receptor (Homo sapiens); assay: Ratio of IC50 for displacement of 125I-PTH (1 to 15 residues) from human PTHR1 expressed in African green monkey COS7 cell membranes to EC50 for agonist activity at human PTHR1 expressed in HKRKB7 cells assessed as accumulation of intracellular cAMP; format: functional
[14] = Oral bioavailability in Crl:CD/SD IGS, CRJ rat at 3 mg/kg by LC-MS/MS analysis; format: ADME, organism-based; conditions: in vivo; in short: as §5
[15] = Half life in Crl:CD/SD IGS, CRJ rat at 3 mg/kg, iv by LC-MS/MS analysis; format: ADME, organism-based; conditions: in vivo; in short: as §5
[16] = AUC (infinity) in Crl:CD/SD IGS, CRJ rat at 3 mg/kg, iv by LC-MS/MS analysis; format: ADME, organism-based; parameters: dose 3 mg/kg, route intravenous, time infinity; conditions: in vivo; in short: as §5
[17] = AUC (infinity) in Crl:CD/SD IGS, CRJ rat at 3 mg/kg, po by LC-MS/MS analysis; format: ADME, organism-based; parameters: dose 3 mg/kg, time infinity, route oral; conditions: in vivo; in short: as §5
[18] = target: T1, Parathyroid hormone/parathyroid hormone-related peptide receptor; assay: Displacement of 125I-PTH (1 to 15 residues) from human PTHR1 expressed in African green monkey COS7 cell membranes at 300 uM after 90 mins by gamma counting analysis
[19] = Tmax in Crl:CD/SD IGS, CRJ rat at 3 mg/kg, po by LC-MS/MS analysis; format: ADME, organism-based; conditions: in vivo; in short: as §5
[20] = Volume of distribution at steady state in Crl:CD/SD IGS, CRJ rat at 3 mg/kg, iv by LC-MS/MS analysis; format: ADME, organism-based; conditions: in vivo, read-out: Vdss; in short: as §5
Rattus norvegicus [21] = assay: In vivo agonist activity at PTHR1 in po dosed Crl:CD(SD) rat TPTX model assessed as increase in serum calcium levels administered as single dose measured after 24 hrs by o-cresolphthalein complexone method; format: functional, organism-based
In short: (§6)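 Female 6-week-old Crl:CD(SD) rats after surgical TPTX; those with serum Ca <8.0 mg/dl at day 5 were used, and dosing began day 6. Single oral dose of 6, 19 or 60 mg/kg, or vehicle (10% DMSO/10% Kolliphor EL in 10% HPCD/0.752% glycine buffer), n=5 per group. Jugular blood taken under isoflurane before dosing and at 0.5, 1, 2, 4, 6, 10 and 24 h. Serum Ca measured by o-CPC, Pi by xanthine oxidase.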

[22] = target: T2, Parathyroid hormone/parathyroid hormone-related peptide receptor (Homo sapiens); assay: Displacement of 125I-PTH (1 to 15 residues) from human PTHR1 expressed in African green monkey COS7 cell membranes after 90 mins by gamma counting analysis
In short: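 Competition binding on membranes from COS-7 cells expressing human PTHR1. Incubated 90 min at room temperature, vacuum-filtered and washed, filter radioactivity gamma-counted. Nonspecific binding defined with excess (1x10^4 M as printed) unlabeled PTH(1-34).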

Rattus norvegicus [23] = assay: In vivo agonist activity at PTHR1 in po dosed Crl:CD(SD) rat TPTX model assessed as decrease in serum phosphorus levels administered as single dose measured after 24 hrs by xanthine oxidase method; format: functional, organism-based; in short: as §6
[24] = Clearance in Crl:CD/SD IGS, CRJ rat at 3 mg/kg, iv by LC-MS/MS analysis; format: ADME, organism-based; conditions: in vivo; in short: as §5
[25] = Clearance in Crl:CD/SD IGS, CRJ rat at 3 mg/kg, po by LC-MS/MS analysis; format: ADME, organism-based; conditions: in vivo; in short: as §5

CC[C@H](C)[C@H](NC(=O)[C@H](CCC(=O)O)NC(=O)[C@H](CO)NC(=O)[C@@H](NC(=O)[C@@H](N)CO)C(C)C)C(=O)N[C@@H](CCC(N)=O)C(=O)N[C@@H](CC(C)C)C(=O)N[C@@H](CCSC)C(=O)N[C@@H](Cc1cnc[nH]1)C(=O)N[C@@H](CC(N)=O)C(=O)N[C@@H](CC(C)C)C(=O)NCC(=O)N[C@@H](CCCCN)C(=O)N[C@@H](Cc1cnc[nH]1)C(=O)N[C@@H](CC(C)C)C(=O)N[C@@H](CC(N)=O)C(=O)N[C@@H](CO)C(=O)N[C@@H](CCSC)C(=O)N[C@@H](CCC(=O)O)C(=O)N[C@@H](CCCN=C(N)N)C(=O)N[C@H](C(=O)N[C@@H](CCC(=O)O)C(=O)N[C@@H](Cc1c[nH]c2ccccc12)C(=O)N[C@@H](CC(C)C)C(=O)N[C@@H](CCCN=C(N)N)C(=O)N[C@@H](CCCCN)C(=O)N[C@@H](CCCCN)C(=O)N[C@@H](CC(C)C)C(=O)N[C@@H](CCC(N)=O)C(=O)N[C@@H](CC(=O)O)C(=O)N[C@H](C(=O)N[C@@H](Cc1cnc[nH]1)C(=O)N[C@@H](CC(N)=O)C(=O)N[C@@H](Cc1ccccc1)C(=O)O)C(C)C)C(C)C [TERIPARATIDE]
half-life [1]: 0.5 h | Tmax (Rattus norvegicus [2]): 0.25 h

CC[C@H](C)[C@H](NC(=O)[C@H](CCC(=O)O)NC(=O)[C@H](CO)NC(=O)[C@@H](NC(=O)[C@@H](N)CO)C(C)C)C(=O)N[C@@H](CCC(N)=O)C(=O)N[C@@H](CC(C)C)C(=O)N[C@@H](CCSC)C(=O)N[C@@H](Cc1cnc[nH]1)C(=O)N[C@@H](CC(N)=O)C(=O)N[C@@H](CC(C)C)C(=O)NCC(=O)N[C@@H](CCCCN)C(=O)N[C@@H](Cc1cnc[nH]1)C(=O)N[C@@H](CC(C)C)C(=O)N[C@@H](CC(N)=O)C(=O)N[C@@H](CO)C(=O)N[C@@H](CCSC)C(=O)N[C@@H](CCC(=O)O)C(=O)N[C@@H](CCCNC(=N)N)C(=O)N[C@H](C(=O)N[C@@H](CCC(=O)O)C(=O)N[C@@H](Cc1c[nH]c2ccccc12)C(=O)N[C@@H](CC(C)C)C(=O)N[C@@H](CCCNC(=N)N)C(=O)N[C@@H](CCCCN)C(=O)N[C@@H](CCCCN)C(=O)N[C@@H](CC(C)C)C(=O)N[C@@H](CCC(N)=O)C(=O)N[C@@H](CC(=O)O)C(=O)N[C@H](C(=O)N[C@@H](Cc1cnc[nH]1)C(=O)N[C@@H](CC(N)=O)C(=O)N[C@@H](Cc1ccccc1)C(=O)O)C(C)C)C(C)C
Activity (Rattus norvegicus [3]): Active | Activity (Rattus norvegicus [4]): Active

Cc1cc(N2CCNC2=O)cc(C)c1CCS(=O)(=O)N1CCC2(CC1)N=C(C1CCCCC1)NC2=O
Activity (LLC-PK1): inactive | microsomal CLint at 1 µM ([5]; liver microsomes, read-out: CLH): 3.4 µL/min/mg | solubility ([6]; buffer, pH 6.5, 1000 µM, BLD = below limit of detection): Bld | solubility ([7]; simulated gi fluid, 1000 µM, BLD = below limit of detection): Bld | EC50 [8]: > 1000 µM | EC20 [9]: 240 µM | microsomal CLint at 1 µM [10]: 62 µL/min/mg

Cc1cc(N(C)C(N)=O)cc(C)c1CCS(=O)(=O)N1CCC2(CC1)N=C([C@H]1CC[C@H](C)CC1)NC2=O
half-life [11]: 1 h | Cmax [12]: 1360 ng/mL | inhibition at 10 µM (hERG (KCNH2)): 10% | Ratio IC50/EC50 [13]: 8 | bioavailability [14]: 55% | half-life [15]: 1.1 h | AUC(0-inf) [16]: 4820 ng·h/mL | Activity (LLC-PK1): inactive | AUC(0-inf) [17]: 2650 ng·h/mL | CLint ([5]; microsomes, 0.5 h, 1 µM): 0.14 µL/min/mg | solubility at 1000 µM ([6]; PBS, pH 6.5): 99 µg/mL (≈ 191 µM) | IC50 [18]: 93.7 µM | Tmax [19]: 1 h | solubility at 1000 µM ([7]; FaSSIF): 250 µg/mL (≈ 483 µM) | Vd [20]: 0.395 L/kg | EC50 [8]: 12 µM | EC20 [9]: 3 µM | Activity (Rattus norvegicus [21]): Dose-dependent effect | microsomal CLint at 1 µM [10]: 45 µL/min/mg | inhibition [22]: 75% | Activity (Rattus norvegicus [23]): Dose-dependent effect | clearance [24]: 10.4 mL/min/kg | CL/F [25]: 19 mL/min/kg
